According to ChEMBL document CHEMBL1144143, “Phenolic glycosides from Dirca palustris” (J Nat Prod, 1999):
The source made the active and inactive calls. No cut-off for these calls is given here.

What was measured:
[1] = Antioxidation activity assessed as inhibition of peroxidation of liposome at 2.20 ug/mL; format: physicochemical; conditions: artificial membrane
Procedure, shortened: (§1)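 Fe2+-initiated peroxidation of large unilamellar liposomes made from 1-stearoyl-2-linoleoyl-phosphocholine with the fluorescent probe 3-[p-(6-phenyl)-1,3,5-hexatrienyl]phenylpropionic acid. Liposomes were extruded through a 100 nm membrane. The assay used Chelex-treated HEPES buffer at pH 7.0 with NaCl, at 23 °C, with test agent in DMSO. Reaction was started with 20 µM FeCl2 (final). Fluorescence (excitation 384 nm) was read every 3 min for 21 min. Positive controls were at 10 µM final.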

[2] = biological target: T1, Prostaglandin G/H synthase 1 (Ovis aries) (UniProt P05979); conditions: 180 ug/mL
T1 sequence (whole entry): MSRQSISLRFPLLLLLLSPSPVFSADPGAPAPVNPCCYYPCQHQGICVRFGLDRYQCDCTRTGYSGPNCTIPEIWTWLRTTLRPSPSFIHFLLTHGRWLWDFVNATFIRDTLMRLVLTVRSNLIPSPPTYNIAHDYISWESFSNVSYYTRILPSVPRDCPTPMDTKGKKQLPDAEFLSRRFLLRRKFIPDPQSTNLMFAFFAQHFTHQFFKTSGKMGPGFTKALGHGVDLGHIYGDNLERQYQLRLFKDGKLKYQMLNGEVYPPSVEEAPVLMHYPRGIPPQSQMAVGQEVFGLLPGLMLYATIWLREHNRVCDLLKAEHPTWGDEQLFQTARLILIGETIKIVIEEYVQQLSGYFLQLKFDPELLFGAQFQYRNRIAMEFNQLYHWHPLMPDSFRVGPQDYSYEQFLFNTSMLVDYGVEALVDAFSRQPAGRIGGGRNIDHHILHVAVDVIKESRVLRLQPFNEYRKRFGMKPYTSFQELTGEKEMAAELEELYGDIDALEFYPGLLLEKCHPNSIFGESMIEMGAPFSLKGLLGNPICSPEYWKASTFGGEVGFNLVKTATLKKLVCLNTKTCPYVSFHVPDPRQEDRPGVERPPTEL

[3] = Antioxidation activity assessed as inhibition of peroxidation of liposome at 1.66 ug/mL; format: physicochemical; conditions: artificial membrane; procedure, shortened: as §1
[4] = Antioxidation activity assessed as inhibition of peroxidation of liposome at 4.31 ug/mL; format: physicochemical; conditions: artificial membrane; procedure, shortened: as §1
[5] = Antioxidation activity assessed as inhibition of peroxidation of liposome at 60 ug/mL; format: physicochemical; conditions: artificial membrane; procedure, shortened: as §1
[6] = Inhibition of insect cell COX2 at 200 ug/mL
Procedure, shortened: (§2)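 COX-II was an insect cell lysate preparation, diluted in Tris at pH 7.0 to about 1.5 mg protein/mL. O2 uptake was measured at 37 °C by oxygen electrode. Mixture: 0.1 M Tris at pH 7.0, phenol, hemoglobin and 100 µmol arachidonic acid. Compound was added in DMSO, and the reaction was started by adding enzyme protein.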

[7] = biological target: T1, Prostaglandin G/H synthase 1 (Ovis aries); experiment: Inhibition of sheep COX1
Procedure, shortened: (§3)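 COX-I. Initial rate of O2 uptake measured at 37 °C with an oxygen electrode. Mixture: 0.1 M Tris at pH 7.0, 1 mmol phenol, 85 µg hemoglobin and 100 µmol arachidonic acid. Compound was added in DMSO, with a DMSO-only control. Reaction was started with 5-25 µg microsomal protein. Results are expressed as % inhibition.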

[8] = biological target: T1, Prostaglandin G/H synthase 1 (Ovis aries); experiment: Inhibition of sheep COX1 at 200 ug/mL; procedure, shortened: as §3
[9] = biological target: T1, Prostaglandin G/H synthase 1 (Ovis aries); conditions: 2.52 ug/mL
[10] = biological target: T1, Prostaglandin G/H synthase 1 (Ovis aries); conditions: 2.06 ug/mL
[11] = Inhibition of insect cell COX2 at 125 ug/mL; procedure, shortened: as §2
[12] = Antioxidation activity assessed as inhibition of peroxidation of liposome; format: physicochemical; conditions: artificial membrane; procedure, shortened: as §1
[13] = biological target: T1, Prostaglandin G/H synthase 1 (Ovis aries); experiment: Inhibition of sheep COX1 at 125 ug/mL; procedure, shortened: as §3
[14] = Antioxidation activity assessed as inhibition of peroxidation of liposome at 1.80 ug/mL; format: physicochemical; conditions: artificial membrane
Procedure, shortened: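 Large unilamellar liposomes (100 nm extrusion) of 1-stearoyl-2-linoleoyl phosphatidylcholine carrying a phenylhexatrienyl-phenylpropionic acid fluorescent probe, in Chelex-treated HEPES pH 7.0 with NaCl. Test compound added in DMSO. Peroxidation started with FeCl2 (20 µM Fe2+ final) at 23 °C. Fluorescence (excitation 384 nm) read every 3 min for 21 min; the fall in relative intensity gives the peroxidation rate.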

Q: For Cc1cc(C(C)(C)C)c(O)c(C(C)(C)C)c1 [BUTYLATED HYDROXYTOLUENE], which “inhibition (INH)” value [1] is on record?
A: Its value is 81%.

Q: With CC(=O)Oc1ccccc1C(=O)O as the compound, how does the inhibition [2] read?
A: The inhibition was 52.1%.

Q: Which “inhibition (INH)” value [3] does the source give for CC(C)(C)c1cc(O)ccc1O [E319] here?
A: The value was 90%.

Q: For VITAMIN E, which “inhibition (INH)” value [4] is on record?
A: Its value is 7%.

Q: Which “inhibition (INH)” value [5] does the source give for COc1ccc(-c2cc(=O)c3c(OC)cc(O[C@@H]4O[C@H](CO[C@H]5OC[C@@H](O)[C@H](O)[C@H]5O)[C@@H](O)[C@H](O)[C@H]4O)cc3o2)cc1OC here?
A: The value was 98%.

Q: What about the Activity [6] of the same compound?
A: Its Activity is “inactive”.

Q: And the Activity [7]?
A: Its Activity is “inactive”.

Q: What does the source list for COc1cc(O[C@@H]2O[C@H](CO[C@H]3OC[C@@H](O)[C@H](O)[C@H]3O)[C@@H](O)[C@H](O)[C@H]2O)cc2oc(-c3ccc(O)cc3)cc(=O)c12?
A: inhibition (INH) [5]: 71%; Activity [6]: inactive; inhibition [8]: 12.5%

Q: Which inhibition [9] does the source give for COc1ccc2cc([C@H](C)C(=O)O)ccc2c1 here?
A: The inhibition was 58%.

Q: Which inhibition [10] does the source give for CC(C)Cc1ccc(C(C)C(=O)O)cc1 (configuration not stated) here?
A: The inhibition was 53.3%.

Q: For COc1ccc(-c2cc(=O)c3c(OC)cc(O[C@@H]4O[C@H](CO[C@H]5OC[C@@H](O)[C@H](O)[C@H]5O)[C@@H](O)[C@H](O)[C@H]4O)cc3o2)cc1, which “inhibition (INH)” value [5] is on record?
A: Its value is 78%.

Q: What about the Activity [6] of the same compound?
A: The Activity was “inactive”.

Q: And the Activity [7]?
A: Its Activity is “inactive”.

Q: Which Activity [11] does the source give for COc1cc(/C=C/CO)c(OC)c(O[C@@H]2O[C@H](CO)[C@@H](O)[C@H](O)[C@H]2O)c1 here?
A: The Activity was “inactive”.

Q: And the Activity [12]?
A: The Activity was “Not Active”.

Q: And the inhibition [13]?
A: The inhibition was 9.2%.

Q: With COc1ccc(O)c(C(C)(C)C)c1.COc1ccc(O)cc1C(C)(C)C [BUTYLATED HYDROXYANISOLE] as the compound, how does the “inhibition (INH)” value [14] read?
A: The value was 91%.

Q: What does the source list for COc1ccc(-c2cc(=O)c3c(OC)cc(O[C@@H]4O[C@H](CO[C@H]5O[C@H](C)[C@@H](O)[C@H](O)[C@H]5O)[C@@H](O)[C@H](O)[C@H]4O)cc3o2)cc1OC?
A: inhibition (INH) [5]: 67%; Activity [6]: inactive; Activity [7]: inactive
